Assay outcomes: PubChem, Broad Institute
PGC1a acetyl inh = PGC1a acetylation modulation, inhibitor mode. U2OS PGC1a acetylation, AlphaScreen anti-acetyl-lysine; with virally co-expressed GCN5 acetyltransferase. inhibition, % at 15.6 µM. 350,000 compounds, 0.17% hits;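 active means every replicate shows inhibition of at least 40%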;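 further: 0% = neutral control wells and 100% = positive control wells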
Vif inh = inhibitors of HIV Vif; HEK293T cells, Vif self-association by quenched fluorescence, imaging, 24 h; inhibition, % at 7.49 µM; 340,000 compounds, 0.35% hits; in the data active means inhibition above about 50%, passing the limit was not always enough
FGF22 binding = shifts melting point of recombinant human FGF22 | Q9HCT0 | recombinant FGF22 thermal shift, SYPRO orange fluorescence; percent of sucrose octasulfate shift, DMSO zero | activity (Tm shift, normalised), % at 9.99 µM | 340,000 compounds, 1.5% hits | AID 651658;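 active means mean Tm shift, scaled 0 neutral to 100 positive control, at about 1.3% or above, every replicate too, limit read from the data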
Target sequence (Q9HCT0 whole entry, looked up): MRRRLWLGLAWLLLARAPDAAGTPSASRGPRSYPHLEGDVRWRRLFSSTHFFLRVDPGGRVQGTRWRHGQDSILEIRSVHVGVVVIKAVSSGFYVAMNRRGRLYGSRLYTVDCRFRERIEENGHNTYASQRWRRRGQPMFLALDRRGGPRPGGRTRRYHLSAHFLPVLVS
Cneo AK release = Cryptococcus neoformans lysis via adenylate kinase release | AID 651654 | 360,000 compounds, 0.2% hits | lysis activity, % at 15 µM | C. neoformans lysis, adenylate kinase release luminescence, 4 h; normalised: neutral wells 0, clomiphene wells 100;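 active means mean lysis activity across replicates of at least 80%, whatever share of replicates individually reach that level; inactive means mean lysis activity below 80%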
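Material: C. neoformans cells; Schedule: 4 h static compound exposure, 37 °C, read 1 h post-reagent; Measured by: adenylate kinase release luminescence; Read-out: signal increase indicating cell lysis; Controls: Clomiphene as positive lysis control.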
Ecoli rRNA inh = selective bacterial rRNA inhibition in E. coli; GFP signal change (wild-type ribosome), % (no concentration beside the values); 350,000 compounds, 1.6% hits; E. coli WT GFP vs humanized-ribosome RFP mutants, fluorescence, 24 h; hits give low values; DMSO median 0, no signal -100;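 active means significant combined selectivity score with lowered wild-type GFP, culture density cut under 30%, mutant RFP and density less affected; inactive means any of these conditions unmet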
PglD DTNB = inhibitors of Campylobacter jejuni PglD acetyltransferase; purified PglD enzyme, DTNB colorimetric CoA detection; inhibition, % at 12.5 µM; 360,000 compounds, 0.098% hits; AID 602405; in the data active means inhibition above about 16%, passing the limit was not always enough
* hit, by the source's call; ? = inconclusive; . = no result shown. Compounds with a hit are over-represented: about 2.9% of the library has one in this group of screens.

SMILES	PGC1a acetyl inh	Vif inh	FGF22 binding	Cneo AK release	Ecoli rRNA inh	PglD DTNB
O=S(=O)(c1cccc(F)c1)N1CC[C@H]2[C@H](CO)Nc3ccc(-c4cccc(F)c4)cc3[C@H]21	-3	.	0	-23	-17	1
CS(=O)(=O)N1CCc2cc(NC(=O)c3ccc(Cl)cc3Cl)ccc21	-13	-2	0	.	-24*	.
CC(C)(C)C1CCC(C(=O)OCC(=O)N2CCOCC2)CC1 (stereo not drawn)	.	8	0	.	11	.
CC(=O)N(C)C[C@@H]1Oc2cc(-c3ccc(C)cc3)ccc2S(=O)(=O)N([C@@H](C)CO)C[C@H]1C	-4	.	1	36	-11	0
O=C1OC(c2ccccc2)Cc2cc(C(=O)N3CCN(c4ccc(F)cc4)CC3)ccc21 (stereo not drawn)	0	1	0	4	-29*	0
C[C@H](CO)N1C[C@H](C)[C@@H](CN(C)C(=O)C2CCCCC2)Oc2ncc(-c3cccnc3)cc2C1=O	3	.	.	.	2	.
Cc1ccc(-c2c(C)n([O-])c3c([n+]2=O)CCCC3)cc1	.	0	0	.	16	.
Cc1noc(C)c1NC(=O)N(C)C[C@@H]1Oc2ccc(NC(=O)C3CCCCC3)cc2CC(=O)N([C@@H](C)CO)C[C@@H]1C	6	.	.	6	2	0
COc1ccc(N2C(=O)CC(Sc3n[nH]c(-c4cccc(C)c4)n3)C2=O)cc1 (stereo not drawn)	8	15	0	0	-9	2
O=C(c1ccccc1)c1c[nH]cc1-c1ccccc1	-14	6	.	-1	.	-7
O=C(NC1CCCCC1)N1CC(=O)N2[C@@H](CO)[C@H](c3ccc(-c4cccc(F)c4)cc3)[C@@H]2C1	-6	.	1	.	-2	.
COc1ccc(C2(CNC(=O)C(=O)Nc3ccc(C)cc3)CCOCC2)cc1	11	-8	43*	.	14	.
CCN(CC)c1c([N+](=O)[O-])c(=O)n(CC)c2ccccc12	-5	-4	0	0	-35*	-8
CC(C)NC(=O)Nc1cccc2c1O[C@@H](CN(C)Cc1ccc3c(c1)OCO3)[C@H](C)CN([C@H](C)CO)C2=O	.	.	0	.	-4	.
O=C1OCC2=C1C(c1ccc(F)cc1)c1cc3c(cc1N2)OCO3 (stereo not drawn)	.	33	43*	.	.	.
Cn1cc(CN2CCN(CCO)CC2)c(-c2ccc(Oc3ccccc3)cc2)n1	-5	-5	43*	-6	.	0
COc1ccc(NC(=O)CSc2ccccc2)cn1	-4	23	43*	-1	16	12
COC(=O)[C@]1(C)N[C@H](CN(C)S(=O)(=O)c2ccc(F)cc2)[C@@H]2C(=O)N(Cc3ccccc3)C(=O)[C@@H]21	.	-5	0	3	-1	1
FC(F)(F)Oc1ccc(NC(=S)Nc2ccccc2N2CCOCC2)cc1	.	4	0	1	-51*	2
O=C(Nc1ccc(F)cc1)N[C@@H]1CC[C@H](CCNS(=O)(=O)c2ccccc2F)O[C@H]1CO	-22	.	0	-1	0	3
COc1ccc(-c2cnc3c(c2)C(=O)N([C@H](C)CO)C[C@H](C)[C@H](CN(C)S(=O)(=O)c2cccc(OC)c2)O3)cc1	10	.	.	.	1	.
O=C(CCCCCCC(=O)Nc1ccccc1)NO	?	152*	0	0	3	0
CC(=O)Nc1ccc(/C=C(\C#N)C(=O)NC2CCCCC2)cc1	-1	1	0	.	-26*	.
N#C/C(=N\Nc1cccc(F)c1)C(=O)C1CC1	.	-11	0	.	-25*	.
Cc1ccc(OCC(=O)N/N=C2/SCC(=O)N2Cc2ccccc2)cc1	.	0	0	.	.	.
SMILES	PGC1a acetyl inh	Vif inh	FGF22 binding	Cneo AK release	Ecoli rRNA inh	PglD DTNB
CC1(C)Cc2ccccc2C(/C(C#N)=N/O)=N1	.	0	43*	-4	4	2
CCN1C(=O)C(CC(=O)Nc2ccc(OC)cc2)N(CCc2ccccc2)C1=S (stereo not drawn)	-11	9	-1	.	-26	.
N#Cc1c(-c2ccc(Cl)cc2)cc(-c2ccccc2)nc1SCC(=O)O	-11	0	0	-4	-49	2
CCC(C)[C@H](NC(=O)N1CCn2c1nc1ccccc12)C(=O)NCC1CCCO1 (stereo partly drawn)	-9	1	0	-2	3	1
CC(C)[C@H](NC(=O)c1ccccc1)C(=O)OCC(=O)Nc1ccc(S(=O)(=O)N2CCOCC2)cc1	.	5	43*	.	8	.
CC(C)NC(=O)Nc1ccc2c(c1)C(=O)N([C@H](C)CO)C[C@@H](C)[C@@H](CN(C)C)O2	2	.	0	-2	4	11
Cc1c(C(=O)NCc2ccccn2)oc2ccc(S(=O)(=O)N3CCC4(CC3)OCCO4)cc12	-4	10	43*	.	0	.
O=C(Nc1ccc(F)cc1)N1C[C@@H]2[C@H](c3ccccc31)[C@H](CO)N2Cc1cocn1	-3	.	-1	91*	-3	-1
C[C@@]12C(=O)N(c3ccc(Br)cc3)C(=O)N1[C@@H]1c3ccccc3OC[C@@H]1[C@H]2c1ccccc1	-21	-3	1.5*	-1	1	-3
CCCc1ccc(-c2ccc(/C=C/C(=O)O)cc2)nc1	.	-3	0	.	-26*	.
C[C@@H]1CN([C@H](C)CO)C(=O)c2cc(NS(=O)(=O)c3ccc(Cl)cc3)ccc2O[C@@H]1CN(C)S(=O)(=O)c1ccc(F)cc1	-4	.	-1	4	-8	1
Oc1ccc(/C=N/Nc2nc(-c3ccc(Cl)cc3)cc(C(F)(F)F)n2)cc1	64*	-6	0	0	-23*	-2
Cc1ccccc1CN1C(=O)C(C)S/C1=N/N=C/c1ccco1 (stereo not drawn)	4	-4	0	.	-23*	.
CC(=O)c1ccc(NC(=O)c2ccc(S(=O)(=O)N3CCCC3)cc2)cc1	5	0	.	-4	.	-6
CC1=C(C(=O)OC2CCCCCCC2)C(c2cccc(O)c2)NC(=O)N1 (stereo not drawn)	.	2	0	.	-33*	.
COc1ccc(NC(=O)N(C)C[C@H]2OCCCC[C@H](C)Oc3ccc(NC(=O)Nc4cccc5ccccc45)cc3C(=O)N([C@H](C)CO)C[C@H]2C)cc1	-13	.	0	2	-6	-1
CCOC(=O)C1CCCN(C(=O)/C=C/c2cc(OC)c(OC)c(OC)c2)C1 (stereo not drawn)	3	0	44*	.	1	.
COc1ccc(C)cc1NC(=O)CNc1ccccc1CN(C)C1CCCCC1	.	-10	0	1	-20	-2
C[C@H]1CN([C@@H](C)CO)C(=O)Cc2cc(NC(=O)Cc3ccccc3)ccc2O[C@@H]1CN(C)C(=O)Nc1cccc2ccccc12	11	.	-1	-1	7	-4
Cc1ccsc1-c1nc(CN2CCN(C)C(=O)[C@@H]2C)c(C)o1	1	1	0	.	6	.
Cc1ccc2c(C)c(C(=O)Nc3ccc(S(N)(=O)=O)cc3)oc2c1C	-7	-3	0	28	8	-2
